Results of several laboratories.
Protocols differ between the studies behind these lines.
Target: MAP kinase-interacting serine/threonine-protein kinase 1 (MKNK1, Homo sapiens, UniProt Q9BUB5)

N#Cc1ccccc1CSc1nnc2c(n1)[nH]c1ccccc12  remaining binding (binding, competition with immobilised ligand; 10 µM): 98%
Cc1cnc(Nc2ccc(C(=O)N3CCC(N4CCCC4)CC3)cc2)nc1-c1cc2ccccc2s1  remaining binding (binding, competition with immobilised ligand; 1 µM): 48%
C[C@H]1CCN(c2nccc(-c3cnn4ncccc34)n2)C1  remaining binding (binding; 1 µM): 59%
O=C(NCCCC1CCCCC1)c1ccc(CNC(=O)c2cnn(-c3ccccc3)c2C(F)(F)F)cc1  remaining binding (cell-free assay, competition with immobilised ligand; 0.1 µM): 98%
CCN1CCN(Cc2ccc(C(=O)Nc3ccc(C)c(Oc4ccc5c(c4)CC(=O)N5)c3)cc2C(F)(F)F)CC1  remaining binding (binding, competition with immobilised ligand; 1 µM): 100%
C[C@@H]1CN(c2cc(-c3n[nH]c4ccc(OC5(C)CC5)cc34)ncn2)C[C@H](C)O1  remaining binding (cell-free assay, competition with immobilised ligand; 0.1 µM): 67%
CN(CCCC(F)(F)F)c1nccc(-c2cnn3ncccc23)n1  remaining binding (binding; 1 µM): 100%
O=C(NCCCN1CCOCC1)c1ccc(Nc2ncc(Cl)c(-c3ccc(Cl)s3)n2)cc1  remaining binding (binding, competition with immobilised ligand; 1 µM): 84%
F[C@@H]1CCN(c2nccc(-c3cnn4ncccc34)n2)C1  remaining binding (binding; 1 µM): 100%
CC(=O)N1CCC(c2ccc(C(=O)NC(=N)N)cc2C(F)(F)F)CC1  remaining binding (cell-free assay, competition with immobilised ligand; 1 µM): 100%
O=C(NCC1CCOCC1)c1n[nH]cc1NC(=O)c1c(F)cccc1F  remaining binding (binding, competition with immobilised ligand; 1 µM): 88%
COc1cnc(Nc2cccc(S(N)(=O)=O)c2)nc1N1CCN(c2ccccc2)C(=O)C1  remaining binding (binding, competition with immobilised ligand; 1 µM): 98%
O=C(NCCCN1CCOCC1)c1ccc(Nc2nccc(-c3cc4ccccc4s3)n2)cc1  remaining binding (binding, competition with immobilised ligand; 1 µM): 43%
C[C@@H]1CN(c2ccc3ncc(-c4ccc5[nH]nc(C6CC6)c5c4)n3n2)C[C@H](C)O1  remaining binding (binding, competition with immobilised ligand; 0.5 µM): 94%
c1cnn2ncc(-c3ccnc(N4CCC45COC5)n3)c2c1  remaining binding (binding; 1 µM): 53%
CS(=O)(=O)N1CCCC(NC(=O)[C@H](CCC2CCCCC2)NC(=O)c2ccc(CNC(=O)c3cnc4ccccn34)cc2)C1 (stereo partly shown)  remaining binding (cell-free assay, competition with immobilised ligand; 0.1 µM): 100%
Nc1ncc2c(n1)-c1c([nH]c3ccc(C#CC4CC4)cc13)CCCC2  remaining binding (binding, competition with immobilised ligand; 1 µM): 86%
CCS(=O)(=O)c1cc2cc(C[C@@](O)(CC(C)(C)c3ccc(F)cc3C(N)=O)C(F)(F)F)[nH]c2cn1  remaining binding (cell-free assay, competition with immobilised ligand; 1 µM): 46%
CNC(=O)[C@@H]1CC[C@@H](n2c(-c3ccc4cnccc4c3)nc3ccc(C(=O)NCc4cccc(C(N)=O)c4)cc32)C1  remaining binding (binding, competition with immobilised ligand; 1 µM): 100%
COc1cc(-c2cn(C3CCc4c(F)cccc4N(CC(F)(F)F)C3=O)nn2)ccc1-n1cnc(C)c1 (stereo not shown)  remaining binding (cell-free assay, competition with immobilised ligand; 1 µM): 87%
CN(C)c1ncc(F)c(-c2cnn3ncccc23)n1  remaining binding (binding; 1 µM): 62%
Cc1nc(Cc2cccc(C(F)(F)F)c2)sc1-c1ccc(C(N)=O)nc1  remaining binding (cell-free assay, competition with immobilised ligand; 1 µM): 100%
N[C@H]1CCN(c2nccc(-c3cnn4ncccc34)n2)C1  remaining binding (binding; 1 µM): 90%
CC(=O)C1=C(C)N(c2cccc(C(F)(F)F)c2)C(=O)N[C@@H]1c1ccc(C#N)nc1  remaining binding (cell-free assay, competition with immobilised ligand; 1 µM): 100%
FC(F)(F)Oc1cccc(-c2cnc3ccc(-c4ccncc4)nn23)c1  remaining binding (cell-free assay, competition with immobilised ligand; 5 µM): 71%
